Calls of active or inactive are those of the source. The calls are words filed in the database; no cut-off is given here.
Tests used:
Feline coronavirus = experiment: Antiviral activity against Feline caronavirus infected in […] cells assessed as inhibition of virus-induced cytopathic effect after 3 days by MTS assay; format: functional, organism-based
Summary of the method: (§1)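 Confluent cell monolayers were infected with 100 CCID50 of virus and allowed 2 h adsorption at 37 °C. Virus was then removed and serial compound dilutions were added. Cultures were incubated at 37 °C for 3 days, until CPE was complete in the untreated virus control. EC50 was the concentration giving 50% inhibition of virus-induced CPE, by visual score or by MTS formazan cell viability.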

Candida albicans = experiment: Antifungal activity against Candida albicans after 48 hrs by serial dilution method; format: functional
Summary of the method: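 Serial compound dilutions in Sabouraud dextrose broth (tube dilution), incubated 37 °C for 48 h. MIC was read as the lowest concentration with no growth.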

Staphylococcus aureus = experiment: Antibacterial activity against Staphylococcus aureus after 24 hrs by serial dilution method; format: functional
Influenza A virus [1] = experiment: Antiviral activity against influenza A virus H3N2 infected in MDCK cells assessed as inhibition of virus-induced cytopathic effect after 3 days by MTS assay; format: functional, organism-based; summary of the method: as §1
Vaccinia virus = experiment: Antiviral activity against Vaccinia virus infected in human HEL cells assessed as inhibition of virus-induced cytopathic effect after 3 days by MTS assay; format: functional, organism-based; details: Orthopoxvirus vaccinia; summary of the method: as §1
[2] = test system: Mammalian orthoreovirus 1; experiment: Antiviral activity against Reovirus 1 infected in african green monkey Vero cells assessed as inhibition of virus-induced cytopathic effect after 3 days by MTS assay; format: functional, organism-based; summary of the method: as §1
Bacillus subtilis = experiment: Antibacterial activity against Bacillus subtilis after 24 hrs by serial dilution method; format: functional
[3] = test system: Vesicular stomatitis virus; experiment: Antiviral activity against VSV infected in human HEL cells assessed as inhibition of virus-induced cytopathic effect after 3 days by MTS assay; format: functional, organism-based; summary of the method: as §1
Human respirovirus 3 = experiment: Antiviral activity against Parainfluenza 3 virus infected in african green monkey Vero cells assessed as inhibition of virus-induced cytopathic effect after 3 days by MTS assay; format: functional, organism-based; summary of the method: as §1
Coxsackievirus B4 [4] = experiment: Antiviral activity against Coxsackie virus B4 infected in african green monkey Vero cells assessed as inhibition of virus-induced cytopathic effect after 3 days by MTS assay; format: functional, organism-based; summary of the method: as §1
Aspergillus niger = experiment: Antifungal activity against Aspergillus niger after 7 days by serial dilution method; format: functional
Influenza A virus [5] = experiment: Antiviral activity against influenza A virus H1N1 infected in MDCK cells assessed as inhibition of virus-induced cytopathic effect after 3 days by MTS assay; format: functional, organism-based; summary of the method: as §1
Human alphaherpesvirus 2 = experiment: Antiviral activity against Herpes simplex virus 2 G infected in human HEL cells assessed as inhibition of virus-induced cytopathic effect after 3 days by MTS assay; format: functional, organism-based; details: strain G; summary of the method: as §1
Human alphaherpesvirus 1 [6] = experiment: Antiviral activity against Herpes simplex virus 1 KOS infected in human HEL cells assessed as inhibition of virus-induced cytopathic effect after 3 days by MTS assay; format: functional, organism-based; summary of the method: as §1
Influenza B virus = experiment: Antiviral activity against influenza B virus infected in MDCK cells assessed as inhibition of virus-induced cytopathic effect after 3 days by MTS assay; format: functional, organism-based; summary of the method: as §1
Punta Toro virus = experiment: Antiviral activity against Punta toro virus infected in african green monkey Vero cells assessed as inhibition of virus-induced cytopathic effect after 3 days by MTS assay; format: functional, organism-based; summary of the method: as §1
Human alphaherpesvirus 1 [7] = experiment: Antiviral activity against acyclovir-resistant […] kinase-deficient HSV1 KOS infected in human HEL cells assessed as inhibition of virus-induced cytopathic effect after 3 days by MTS assay; format: functional, organism-based; summary of the method: as §1
Sindbis virus = experiment: Antiviral activity against Simbidis virus infected in african green monkey Vero cells assessed as inhibition of virus-induced cytopathic effect after 3 days by MTS assay; format: functional, organism-based; summary of the method: as §1
Escherichia coli = experiment: Antibacterial activity against Escherichia coli after 24 hrs by serial dilution method; format: functional
Felid alphaherpesvirus 1 = experiment: Antiviral activity against Feline herpesvirus 1 infected in […] cells assessed as inhibition of virus-induced cytopathic effect after 3 days by MTS assay; format: functional, organism-based; summary of the method: as §1
[8] = Cytotoxicity against human HeLa cells after 3 days by MTS assay; format: cell-based; details: HeLa cells
Summary of the method: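 Uninfected HeLa cells were run in parallel with the antiviral assay and exposed to serial compound dilutions. CC50 is the 50% cytotoxic concentration from colorimetric formazan-based MTS cell viability.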

[9] = test system: Vesicular stomatitis virus; experiment: Antiviral activity against VSV infected in human HeLa cells assessed as inhibition of virus-induced cytopathic effect after 3 days by MTS assay; format: functional, organism-based; details: 72 h; summary of the method: as §1
[10] = test system: Respiratory syncytial virus; experiment: Antiviral activity against RSV infected in human HeLa cells assessed as inhibition of virus-induced cytopathic effect after 3 days by MTS assay; format: functional, organism-based; details: 72 h; summary of the method: as §1
Coxsackievirus B4 [11] = experiment: Antiviral activity against Coxsackie virus B4 infected in human HeLa cells assessed as inhibition of virus-induced cytopathic effect after 3 days by MTS assay; format: functional, organism-based; details: Enterovirus B, 72 h; summary of the method: as §1

SMILES	inhibition (Feline coronavirus)	MFC (Candida albicans)	MBC (Staphylococcus aureus)	inhibition (Influenza A virus [1])	inhibition (Vaccinia virus)	inhibition [2]	MBC (Bacillus subtilis)	inhibition [3]	inhibition (Human respirovirus 3)	inhibition (Coxsackievirus B4 [4])	-logMIC (Aspergillus niger)	MFC (Aspergillus niger)	inhibition (Influenza A virus [5])	inhibition (Human alphaherpesvirus 2)	inhibition (Human alphaherpesvirus 1 [6])	inhibition (Influenza B virus)	inhibition (Punta Toro virus)	inhibition (Human alphaherpesvirus 1 [7])	inhibition (Sindbis virus)	MBC (Escherichia coli)	further results
CCCCCCCCCCCC(=O)N/N=C/c1ccccc1Cl	inactive	>0.148 uM/ml	>0.148 uM/ml	inactive	inactive	inactive	0.148 uM/ml	inactive	inactive	inactive	1.43	>0.148 uM/ml	inactive	inactive	inactive	inactive	inactive	inactive	inactive	0.009 uM/ml	-logMIC (Escherichia coli): 1.8; inhibition (Felid alphaherpesvirus 1): inactive
Cc1ccc(C(=O)N/N=C/c2ccccc2)cc1	inactive	>0.21 uM/ml	>0.21 uM/ml	inactive	inactive	inactive	0.21 uM/ml	inactive	inactive	inactive	1.88	>0.21 uM/ml	inactive	inactive	inactive	inactive	inactive	inactive	inactive	0.052 uM/ml	inhibition (Felid alphaherpesvirus 1): inactive
CCCCCCCCCCCCCC(=O)N/N=C/c1ccccc1Cl	inactive	>0.137 uM/ml	>0.137 uM/ml	inactive	inactive	inactive	>0.137 uM/ml	inactive	inactive	inactive	1.12	>0.137 uM/ml	inactive	inactive	inactive	inactive	inactive	inactive	inactive	0.034 uM/ml	inhibition (Felid alphaherpesvirus 1): inactive
NC(=O)c1ncn([C@@H]2O[C@H](CO)[C@@H](O)[C@H]2O)n1 [RIBAVIRIN]	–	–	–	–	–	–	–	–	–	–	–	–	–	–	–	–	–	–	–	–	CC50 at 72 h [8]: > 250 µg/mL; MCC at 72 h [8]: > 250 µM; EC50 [9]: 17.2 µM; EC50 [10]: 6.6 µM; EC50 (Coxsackievirus B4 [11]): 73.1 µM
Cc1ccc(C(=O)N/N=C/c2ccccc2Cl)cc1	inactive	>0.183 uM/ml	0.045 uM/ml	inactive	inactive	inactive	0.183 uM/ml	inactive	inactive	inactive	1.61	0.183 uM/ml	inactive	inactive	inactive	inactive	inactive	inactive	inactive	0.045 uM/ml	inhibition (Felid alphaherpesvirus 1): inactive
CCCCCCCCCCCCCCCCCC(=O)N/N=C/c1ccccc1Cl	inactive	>0.119 uM/ml	>0.119 uM/ml	inactive	inactive	inactive	0.029 uM/ml	inactive	inactive	inactive	1.29	0.059 uM/ml	inactive	inactive	inactive	inactive	inactive	inactive	inactive	>0.119 uM/ml	-logMIC (Staphylococcus aureus): 1.53; -logMIC (Bacillus subtilis): 1.53; inhibition (Felid alphaherpesvirus 1): inactive
Nc1ncnc2c1ncn2C[C@H](O)CO [(S)-DHPA]	–	–	–	–	–	–	–	–	–	–	–	–	–	–	–	–	–	–	–	–	CC50 at 72 h [8]: > 250 µg/mL; MCC at 72 h [8]: > 250 µM; EC50 [9]: > 250 µM; EC50 [10]: > 250 µM; EC50 (Coxsackievirus B4 [11]): > 250 µM
O=C(/C=C/c1ccccc1)N/N=C/c1ccccc1	inactive	>0.2 uM/ml	>0.2 uM/ml	inactive	inactive	inactive	>0.2 uM/ml	inactive	inactive	inactive	1.6	>0.2 uM/ml	inactive	inactive	inactive	inactive	inactive	inactive	inactive	0.05 uM/ml	inhibition (Felid alphaherpesvirus 1): inactive
O=C(N/N=C/c1ccccc1)c1cc([N+](=O)[O-])cc([N+](=O)[O-])c1	inactive	0.159 uM/ml	>0.159 uM/ml	inactive	inactive	inactive	0.159 uM/ml	inactive	inactive	inactive	1.7	0.079 uM/ml	inactive	inactive	inactive	inactive	inactive	inactive	inactive	>0.159 uM/ml	inhibition (Felid alphaherpesvirus 1): inactive
Cc1cccc(C(=O)N/N=C/c2ccccc2)c1	inactive	>0.21 uM/ml	>0.21 uM/ml	inactive	inactive	inactive	0.052 uM/ml	inactive	inactive	inactive	1.58	>0.21 uM/ml	inactive	inactive	inactive	inactive	inactive	inactive	inactive	>0.21 uM/ml	inhibition (Felid alphaherpesvirus 1): inactive

Reference: ChEMBL document CHEMBL1177846, “Benzylidene/2-chlorobenzylidene hydrazides: synthesis, antimicrobial activity, QSAR studies and antiviral evaluation” (Eur J Med Chem, 2010)
